Rows were chosen to be rich in hits. Some 2.6% of all compounds tested hit in one or more screens of this group.
ERAP1 HTS inh: inhibitors of human ERAP1 aminopeptidase; Q9NZ08; recombinant ERAP1, Leu-AMC fluorescence, 60 min; inhibition, % at 10.7 µM; 340,000 tested, 0.15% active;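 active means mean replicate inhibition of at least 30%, or all replicates individually reaching that 30% level; inactive means mean below 30% and not every replicate reaching it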;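 further: 0% = neutral control wells and 100% = L-leucinethiol positive control wells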
INS-1E GSIS act: primary screen for activators of insulin secretion dependent on glucose, INS-1E cells, GLuc reporter luminescence | AID 743287 | activation, % at 16.6 µM | 370,000 tested, 0.61% active | INS-1E GLuc reporter insulin secretion, 2-3 h;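 active means lowest replicate activation of at least 40%, so every replicate reaches that level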;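 further: 0% = median of neutral control wells and 100% = median of IBMX positive control wells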
CFTR F508del cor: CFTR F508del correction in bronchial cells; 350,000 tested, 0.36% active; CFBE cells, YFP halide quenching; stimulated with forskolin plus potentiator P3; % fluorescence drop versus neutral controls; activity (quench increase), % at 7.58 µM;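 active means mean added fluorescence quench of at least 8% versus neutral control, with both replicates also reaching 8%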;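 further: cells transiently co-express mutant CFTR-F508del with the halide-sensitive YFP; corrector assay measuring rescue of mutant channel to the surface after 24 h compound exposure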
DENV2 CPE: inhibitors of DENV2 cytopathic effect. DENV2-infected cells, cytopathic effect rescue, plate reader. CPE inhibition, % at 9.99 µM. 350,000 tested, 1.7% active. AID 651640; in the data active means CPE inhibition above about 20%, passing the limit was not always enough; tested in BHK-21 cells;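 further: 0% = median of neutral control wells and 100% = median of positive control wells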
miR-122 sensor: miR-122 inhibition in Huh7 cells | 340,000 tested, 0.3% active | Huh7 miR-122 Renilla luciferase sensor, 48 h; neutral wells = 0, positive control = 100 | activation (reporter increase), % at 12.5 µM;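 active means mean replicate activation score at least 90 and every replicate individually at or above 90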;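 further: higher luciferase means less miR-122 activity so hits act as miR-122 inhibitors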
E-sel inducer: induces E-selectin expression in human endothelial cells; P16581; HUVEC E-selectin immunofluorescence imaging; normalized: neutral wells 0, TNF-alpha wells 100; activation, % at 7.58 µM; 260,000 tested, 0.37% active; AID 686992;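 active means mean E-selectin-positive cell signal at least 10% of the positive control, reached in at least 60% of replicates, without over 20% cell loss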
Target sequence (P16581 whole entry, looked up): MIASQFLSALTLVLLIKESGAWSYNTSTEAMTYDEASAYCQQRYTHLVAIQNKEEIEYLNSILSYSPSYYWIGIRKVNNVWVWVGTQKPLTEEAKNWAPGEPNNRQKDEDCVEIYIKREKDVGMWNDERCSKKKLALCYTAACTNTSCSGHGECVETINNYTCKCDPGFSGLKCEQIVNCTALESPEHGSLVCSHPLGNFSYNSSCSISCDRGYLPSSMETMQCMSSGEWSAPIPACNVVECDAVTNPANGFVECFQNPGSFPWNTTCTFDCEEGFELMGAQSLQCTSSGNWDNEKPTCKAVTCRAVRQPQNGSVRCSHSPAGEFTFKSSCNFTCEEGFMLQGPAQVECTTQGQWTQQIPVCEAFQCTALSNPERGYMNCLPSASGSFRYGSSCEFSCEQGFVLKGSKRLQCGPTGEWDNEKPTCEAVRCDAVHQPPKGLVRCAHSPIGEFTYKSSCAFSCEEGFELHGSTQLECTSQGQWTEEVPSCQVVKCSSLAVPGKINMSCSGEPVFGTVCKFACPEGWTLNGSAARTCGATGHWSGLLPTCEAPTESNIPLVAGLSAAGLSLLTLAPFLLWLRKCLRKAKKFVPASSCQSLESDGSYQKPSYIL
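System: HUVEC, human umbilical vein endothelial cells; quantity: 3,000 cells/well; buffer or medium: EGM-2 medium, gelatin-coated wells; dosing: single-point compound dose; detection: immunofluorescence imaging; evaluation: % PE-positive cells; benchmarks: TNF-alpha, DMSO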
Numbers without * were called inactive; ? = inconclusive; . = not tested or not shown; [ ] = dose if it differs, or a comment.

SMILES	ERAP1 HTS inh	INS-1E GSIS act	CFTR F508del cor	DENV2 CPE	miR-122 sensor	E-sel inducer
O=S(=O)(c1ccccc1)N1CC2(C1)[C@H](c1ccccc1)[C@@H](CO)N2CC1CCOCC1	-8.5	6.4	6.1	35.6*	.	-0.2
Cc1nc(N2CCN(c3ccccn3)CC2)c2c(C)c(C(=O)Nc3ccc(F)cc3F)sc2n1	2.6	-0.4	1.7	0.3	-29.4	1.7
COc1ccccc1-c1cn(CC[C@@H]2CC[C@H](NC(=O)c3ccccc3F)[C@@H](CO)O2)nn1	-1.5	0.5	-0.8	6.6	.	-0.3
O=C1c2c(Br)c(Br)c(Br)c(Br)c2C(=O)N1c1ccccn1	0.5	-8.5	0.1	5.8	.	0.1
CC1(C)Cc2c(cnn2-c2ccc(F)cc2)C(NC(=O)c2cnccn2)C1 (stereo unspecified)	-1.6	22.2	-4.0	-7.8	-5.8	-0.3
C=CCNC(=S)Nc1ccc2cn[nH]c2c1	.	40.1*	4.4	2.0	.	-0.4
Cc1ccccc1N1Cc2ccccc2C1=O	1.7	-16.0	-0.4	37.4*	-0.3	0.1
O=C(N/N=C/c1ccccn1)c1cccc([N+](=O)[O-])c1	1.5	8.1	-2.2	6.6	.	2.1
CC1(C)Oc2ccc3ccc(=O)oc3c2-c2cn[nH]c21	.	.	.	.	-18.1	.
COc1ccccc1CCn1cnc(-c2cccc(F)c2)c1C(C)C	-1.5	64.2*	1.5	?	.	-0.4
Cc1ccc(S(=O)(=O)N2CCN(S(=O)(=O)c3cccs3)CC2)cc1	-3.9	20.7	-2.2	-4.1	.	0.0
CC(=O)N1[C@@H](CO)[C@@H](c2ccccc2)C12CN(Cc1nccs1)C2	-2.6	10.4	0.8	3.6	.	-0.3
O=C(NC1CCC1)[C@H]1[C@H](CO)[C@H]2Cn3c(ccc(C4=CCCC4)c3=O)[C@H]2N1C(=O)C1CCC1	-2.5	7.7	-0.2	-3.3	.	-0.1
CCOC(=O)[C@]12CCC=C1N(CCC1=CCCCC1)C(=O)[C@H](CC(=O)NCCCCc1ccccc1)C2	-1.4	.	-0.5	85.1*	.	.
CC(C)(C)c1ccc(OCCNCc2ccccc2)cc1	6.6	-16.0	1.5	-4.5	2.1	0.3
OC[C@@H]1[C@@H](c2ccccc2)C2(CN(Cc3nccs3)C2)N1Cc1ccncc1	0.3	5.9	-0.4	11.0	.	0.2
CCCN1C[C@H](C)[C@@H](OC)CN(C)C(=O)c2ccc(NC(=O)c3ccccc3)cc2OC[C@@H]1C	0.1	-8.9	2.6	23.2*	.	0.0
COc1cccc(C#Cc2ccc3c(c2)O[C@@H](CN(C)C(=O)c2ccccn2)[C@H](C)CN([C@@H](C)CO)S3(=O)=O)c1	-2.3	-22.4	9.8*	2.5	8.4[16.7 µM]	-0.1
C[C@H](NC(=O)[C@H]1N[C@H]2c3ccc(-c4cccnc4)c(=O)n3C[C@H]2[C@@H]1CO)c1ccccc1	1.5	-4.5	.	117.0*	.	0.2
NS(=O)(=O)c1ccc(CNC(=O)c2ccc3ccccc3n2)cc1	-1.6	15.3	4.7	-0.4	-0.8	.
C[C@H](CO)N1C[C@H](C)[C@@H](CN(C)Cc2ccc(Oc3ccccc3)cc2)Oc2ccc(NC(=O)Nc3ccc(C(F)(F)F)cc3)cc2CC1=O	.	10.9	-1.3	-3.6	-22.8[16.7 µM]	35.8*
Cc1ccc(C(=O)c2sc3nc4c(cc3c2N)CCC4)cc1	.	73.8*	.	.	-4.0	.
CCCCc1nnc2c(N(C)S(=O)(=O)c3ccccc3)nc3ccccc3n12	1.6	43.6*	0.0	1.6	-8.4	.
Cc1noc(C)c1S(=O)(=O)Nc1ccc2c(c1)CC(=O)N([C@H](C)CO)C[C@H](C)[C@H](CN(C)C(=O)Nc1ccccc1)O2	1.4	6.1	0.3	-2.8	8.9[16.7 µM]	-0.1
Cc1ccc(OCCNC(=O)/C=C/c2ccccc2)cc1	-2.3	-29.2	-5.3	27.7*	0.2	.
SMILES	ERAP1 HTS inh	INS-1E GSIS act	CFTR F508del cor	DENV2 CPE	miR-122 sensor	E-sel inducer
Cc1ccc(S(=O)(=O)Nc2ccc3c(c2)C(=O)N([C@H](C)CO)C[C@H](C)[C@H](CN(C)S(=O)(=O)c2cn(C)cn2)OCCCC[C@@H](C)O3)cc1	-0.7	24.6	0.7	1.7	7.7[16.7 µM]	-0.1
COc1ccc(NC(=O)N(C)C[C@H]2OCCCC[C@@H](C)Oc3ccc(NC(=O)Nc4ccc5c(c4)OCO5)cc3C(=O)N([C@@H](C)CO)C[C@H]2C)cc1	0.7	3.6	-1.7	69.7*	12.6[16.7 µM]	-0.1
C[C@@H]1CCCCO[C@@H](CN(C)C)[C@H](C)CN([C@H](C)CO)C(=O)c2cc(NC(=O)C3CCCCC3)ccc2O1	.	10.9	-2.1	.	2.0[16.7 µM]	-0.1
C[C@H](NC(=O)[C@@H]1[C@@H](CO)[C@@H]2Cn3c(ccc(C4=CCCCC4)c3=O)[C@H]1N2)c1ccccc1	2.8	-1.1	-0.9	-0.4	3.1[16.7 µM]	-0.3
COc1ccc(NC(=O)Nc2ccc3c(c2)C(=O)N([C@H](C)CO)C[C@H](C)[C@H](CN(C)Cc2ccccc2)OCCCC[C@H](C)O3)cc1	-1.4	-17.0	0.3	17.2	-9.6[16.7 µM]	0.0
CC(C)NC(=O)N1[C@H](CO)[C@@H]2c3ccccc3N(C(=O)Nc3ccc(F)cc3)C[C@@H]21	-0.8	-5.0	-0.7	-9.7	3.8[16.7 µM]	0.2
O=C(C[C@@H]1CC[C@H](NC(=O)c2cnccn2)[C@H](CO)O1)NCc1ccccc1F	0.4	4.9	0.2	-1.9	-5.7[16.7 µM]	-0.4
O=C(Nc1ccc(F)cc1)N1C[C@H]2[C@@H](c3ccccc31)[C@H](CO)N2C(=O)Cc1ccccc1	-1.5	-7.8	1.9	16.8	4.9[16.7 µM]	-0.5
COc1ccc(-c2cnc3c(c2)C(=O)N([C@H](C)CO)C[C@H](C)[C@@H](CN(C)Cc2ccccc2)O3)cc1	-1.0	-13.9	1.0	?	-4.7[16.7 µM]	-0.1
CC(=O)OCCn1c2nc(=O)[nH]c(=O)c-2nc2cc(C)c(C)cc21	3.6	-3.8	17.7*	-0.9	.	-0.1
O=C(C[C@H]1C=C[C@H](NC(=O)NC2CCCCC2)[C@H](CO)O1)NCc1ccc(F)cc1	-1.1	0.2	0.1	27.9*	-8.7[16.7 µM]	-0.3
CO[C@H]1CN(C)C(=O)c2ccc(NC(=O)c3ccno3)cc2OC[C@@H](C)NC[C@H]1C	.	3.6	-2.1	-3.8	.	-0.3
Cc1ccc(OCCCCN2CCCCC2)c(C)c1	1.0	.	-1.3	8.4	-1.6	?
O=C1CC[C@@H]2CC3(C[C@@H]4CCN1[C@H]24)Nc1ccccc1NC3=NC1CCCCC1 (stereo partly specified)	-3.3	.	1.0	-15.1	-2.3	0.7
C[C@@H]1CCCCO[C@H](CN(C)C(=O)Nc2ccc(F)cc2)[C@@H](C)CN([C@@H](C)CO)C(=O)c2cc(NC(=O)c3ccccc3)ccc2O1	0.3	-14.3	-2.8	0.0	6.9[16.7 µM]	-0.1
COc1cc(C)c(Cl)cc1S(=O)(=O)n1ccnc1C	-0.5	15.3	2.7	-11.4	6.7	.
O=C(C[C@H]1C=C[C@@H](NC(=O)CN2CCOCC2)[C@@H](CO)O1)NC1CCCCC1	-0.9	21.1	-0.9	3.3	.	0.1
N=c1c(C(=O)NCC2CCCO2)cc2c(=O)n3ccccc3nc2n1C1CCCCC1 (stereo unspecified)	120.8*	5.9	0.4	3.2	12.8	.
C[C@@H]1CN([C@H](C)CO)C(=O)c2cc(N(C)C)ccc2O[C@@H](C)CCCCO[C@H]1CN(C)C(=O)Nc1ccccc1	.	-9.6	-1.0	.	-2.2[16.7 µM]	-0.1
O=C(NC1CCCCC1)C(c1ccc(F)cc1)N(Cc1ccccc1)C(=O)CN1C(=O)c2ccccc2S1(=O)=O (stereo unspecified)	.	111.4*	.	.	2.3	.
